# Experimental data published in ChEMBL document CHEMBL5137074 (J Med Chem, 2022).
# What was measured:
# [1] = Plasma protein binding in rat at 1 uM
# [2] = rat, in vivo, po, 5 mg/kg, 24 h
# [3] = rat, in vivo, iv, 1 mg/kg, 24 h
# Wee1-like protein kinase = Wee1-like protein kinase (Homo sapiens, UniProt P30291); assay: Inhibition of WEE1 (unknown origin)
# [4] = biological target: T1, Membrane-associated tyrosine- and threonine-specific cdc2-inhibitory kinase (Homo sapiens, UniProt Q99640)
# T1 sequence (Q99640 whole entry): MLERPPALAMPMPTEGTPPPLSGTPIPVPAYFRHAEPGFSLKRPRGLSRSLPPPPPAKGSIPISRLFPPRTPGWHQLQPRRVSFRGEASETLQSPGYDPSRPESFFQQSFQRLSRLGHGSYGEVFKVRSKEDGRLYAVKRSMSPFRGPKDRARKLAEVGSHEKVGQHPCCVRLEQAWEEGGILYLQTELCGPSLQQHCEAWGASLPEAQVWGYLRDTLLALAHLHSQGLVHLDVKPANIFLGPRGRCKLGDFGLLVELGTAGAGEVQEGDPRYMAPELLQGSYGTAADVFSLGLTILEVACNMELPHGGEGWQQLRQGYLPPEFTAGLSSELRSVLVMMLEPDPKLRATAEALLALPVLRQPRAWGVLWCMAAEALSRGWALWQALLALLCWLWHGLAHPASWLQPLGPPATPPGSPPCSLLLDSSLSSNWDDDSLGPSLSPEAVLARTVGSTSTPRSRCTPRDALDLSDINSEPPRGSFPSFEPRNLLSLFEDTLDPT
# Ephrin type-B receptor 3 = biological target: T2, Ephrin type-B receptor 3 (Homo sapiens, UniProt P54753); assay: Inhibition of full length Nano-luc fused EPHB3 in human HEK-293T cells incubated for 2 hrs by cell based NanoBRET target engagement assay
# T2 sequence (P54753 whole entry): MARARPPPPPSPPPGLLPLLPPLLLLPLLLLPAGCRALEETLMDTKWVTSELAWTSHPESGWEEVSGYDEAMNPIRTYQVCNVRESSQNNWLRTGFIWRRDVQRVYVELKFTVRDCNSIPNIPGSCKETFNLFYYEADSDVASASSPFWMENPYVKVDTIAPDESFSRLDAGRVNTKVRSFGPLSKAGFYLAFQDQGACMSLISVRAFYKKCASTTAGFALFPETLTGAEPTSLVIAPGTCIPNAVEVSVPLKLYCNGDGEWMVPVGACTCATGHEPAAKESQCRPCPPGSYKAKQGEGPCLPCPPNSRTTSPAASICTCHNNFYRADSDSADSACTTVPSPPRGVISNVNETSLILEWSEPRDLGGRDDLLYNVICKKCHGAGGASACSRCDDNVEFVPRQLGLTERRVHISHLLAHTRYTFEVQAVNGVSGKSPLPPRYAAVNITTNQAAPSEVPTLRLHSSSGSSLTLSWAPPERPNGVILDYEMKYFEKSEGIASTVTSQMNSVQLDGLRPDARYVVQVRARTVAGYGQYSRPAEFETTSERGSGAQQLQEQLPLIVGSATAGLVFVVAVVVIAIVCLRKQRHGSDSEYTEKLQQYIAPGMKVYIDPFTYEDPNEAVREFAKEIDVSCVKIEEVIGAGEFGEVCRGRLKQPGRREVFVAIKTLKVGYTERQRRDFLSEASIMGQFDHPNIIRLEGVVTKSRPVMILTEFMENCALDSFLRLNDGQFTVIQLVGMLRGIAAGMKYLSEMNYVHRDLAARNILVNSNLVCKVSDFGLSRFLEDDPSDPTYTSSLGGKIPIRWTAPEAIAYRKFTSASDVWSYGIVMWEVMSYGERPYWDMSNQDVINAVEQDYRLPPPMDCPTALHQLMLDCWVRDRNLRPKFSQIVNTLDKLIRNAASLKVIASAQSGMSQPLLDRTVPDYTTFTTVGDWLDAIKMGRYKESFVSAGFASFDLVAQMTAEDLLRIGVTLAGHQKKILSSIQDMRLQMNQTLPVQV
# How it was run: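 HEK293T cells transiently transfected with the NanoLuc–kinase fusion vector plus carrier DNA and left overnight at 37 °C/5% CO2. Cells were resuspended in phenol red-free Opti-MEM at 17000 cells/well with the tracer. They were then exposed to compound for 2 h at 37 °C, and substrate/inhibitor mix was added. Acceptor (610 nm) and donor (450 nm) emissions were read.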
# [5] = Toxicity in SCID/Beige mouse xenografted with OVCAR-3 cells assessed as tolerated dose at 300 ppm measured upto 21 days; assay type: cell-based; conditions: in vivo, 504 h, time < 21 day
# How it was run: (§1)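 OVCAR3 flank xenografts in female SCID-beige mice (n=8) given drug-formulated chow for 21 days after blank-chow acclimatization. Individual body weight change relative to day 0 = (BWlast−BWday0)/BWday0 ×100. Food consumption was also monitored as two-day mean chow intake.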
# [6] = Apparent permeability across apical to basolateral side in human Caco-2 cells
# [7] = In vivo inhibition of PKMYT1 in SCID/Beige mouse xenografted with human OVCAR-3 cells assessed as inhibition of CDK1 phosphorylation measured upto 10 hrs post oral dose by ELISA method; assay type: functional
# How it was run: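 OVCAR3 tumours were collected 2, 6 and 10 h after oral BID dosing (n=4/group/time point). They were homogenised in Tris lysis buffer with protease and phosphatase inhibitors. pCDK1(Thr14) was measured by sandwich ELISA with an anti-CDK1 capture antibody, an anti-CDK1-pT14 detector and an anti-rabbit HRP secondary, read at 450 nm. Signal was expressed relative to vehicle, and the free-plasma EC50 was derived by non-linear dose-response fitting.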
# [8] = Oral bioavailability in CD-1 mouse at 2.5 to 5 mg/kg measured upto 24 hrs by HPLC-LCMS analysis; assay type: ADME, organism-based; conditions: in vivo, dose 2.5-5 mg/kg
# How it was run: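 Female CD1 mice (20–30 g) dosed IV at 1 mg/kg as a solution. Oral dosing at 2.5 or 5 mg/kg as a suspension in 0.5% methyl cellulose. […] Non-compartmental analysis.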
# OVCAR-3 [9] = assay: Antitumor activity against human OVCAR-3 cells xenografted in SCID/Beige mouse assessed as time over EC90 concentration at 15 ppm incorporated with chow diet; assay type: functional
# How it was run: (§2)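 OVCAR3-bearing SCID-beige mice were fed drug-formulated chow. Whole blood was sampled at 6:30am and 4:30pm on days 2, 5 and 22 and quantified by LC-MS/MS. Blood levels were converted to free plasma levels using blood/plasma ratio 1.2 and CD-1 plasma fu 0.185. […] Time over EC90 was referenced to the tumour pCDK1(Thr14) EC90.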
# Cytochrome P450 2D6 = Cytochrome P450 2D6 (Homo sapiens, UniProt P10635); assay: Inhibition of CYP2D6 (unknown origin)
# [10] = Oral bioavailability in Cynomolgous monkey at 1 mg/kg measured upto 24 hrs by reversed phase LCMS analysis; assay type: ADME, organism-based, Macaca fascicularis; conditions: cynomolgus monkey, in vivo
# OVCAR-3 [11] = assay: Antitumor activity against human OVCAR-3 cells xenografted in SCID/Beige mouse assessed as reduction in tumor growth measured upto 20 days by digital caliper method; assay type: functional, cell-based; conditions: dose 15-300 ppm, time <= 21.0 day, DDE = dose-dependent effect, in the assay text read “upto 21 days” for “upto 20 days”
# How it was run: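 Female SCID-beige mice (5–7 weeks) were implanted in the right flank with 5×10^6 OVCAR3 cells in 1:1 matrigel:media. At 100–150 mm3 they were randomised (n=8/group) and acclimatised to blank chow for 3–5 days. They then received drug-formulated chow at 15, 50 or 300 ppm for 21 days. Tumours were measured by caliper, with volume = 0.52×L×W2. TGI was calculated from group means at day 0 and the last day versus vehicle.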
# [12] = biological target: Voltage-gated inwardly rectifying potassium channel KCNH2 (Homo sapiens, UniProt Q12809); assay: Inhibition of human ERG by patch-clamp assay; assay type: toxicity
# [13] = Unbound Cmax in SCID/Beige mouse xenografted with OVCAR-3 cells at 50 ppm incorporated with chow diet; assay type: ADME; conditions: po; how it was run: as §2
# Cytochrome P450 2C9 = Cytochrome P450 2C9 (Homo sapiens, UniProt P11712); assay: Inhibition of CYP2C9 (unknown origin)
# [14] = Metabolic stability in human hepatocytes assessed as intrinsic clearance measured per 10^6 cells
# Cytochrome P450 3A4 = Cytochrome P450 3A4 (Homo sapiens, UniProt P08684); assay: Induction of CYP3A4 in human hepatocytes at 3 uM relative to rifampicin; assay type: ADME, cell-based, Hepatocyte
# How it was run: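 Single-donor human hepatocytes exposed at 3 μM. CYP3A4 induction expressed as % of the 10 μM rifampicin positive control.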
# [15] = Toxicity in SCID/Beige mouse xenografted with OVCAR-3 cells assessed as change in body weight at 300 ppm measured upto 21 days; assay type: cell-based; conditions: in vivo, 504 h, time < 21 day; how it was run: as §1
# [16] = Toxicity in SCID/Beige mouse xenografted with OVCAR-3 cells assessed as reduction in food consumption at 15 to 300 ppm incorporated with chow diet measured upto 21 days; assay type: cell-based; conditions: in vivo, po, 504 h, dose 15-300 ppm, time < 21 day
# How it was run: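 The drug was dissolved in acetone and mixed into rodent meal at 300 ppm, then diluted with untreated feed to lower levels. Xenografted SCID-beige mice were acclimatised to blank chow, then fed 15, 50 or 300 ppm chow for 21 days. The two-day mean chow consumption was compared with mice on blank chow.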
# [17] = Stability in SCID/Beige mouse plasma assessed as unbound compound at 50 to 300 ppm simulated dose incorporated with chow diet measured on 22 day; assay type: ADME; conditions: in vivo, po, dose 50-300 ppm; how it was run: as §2
# Wee1-like protein kinase, sequence (P30291 whole entry): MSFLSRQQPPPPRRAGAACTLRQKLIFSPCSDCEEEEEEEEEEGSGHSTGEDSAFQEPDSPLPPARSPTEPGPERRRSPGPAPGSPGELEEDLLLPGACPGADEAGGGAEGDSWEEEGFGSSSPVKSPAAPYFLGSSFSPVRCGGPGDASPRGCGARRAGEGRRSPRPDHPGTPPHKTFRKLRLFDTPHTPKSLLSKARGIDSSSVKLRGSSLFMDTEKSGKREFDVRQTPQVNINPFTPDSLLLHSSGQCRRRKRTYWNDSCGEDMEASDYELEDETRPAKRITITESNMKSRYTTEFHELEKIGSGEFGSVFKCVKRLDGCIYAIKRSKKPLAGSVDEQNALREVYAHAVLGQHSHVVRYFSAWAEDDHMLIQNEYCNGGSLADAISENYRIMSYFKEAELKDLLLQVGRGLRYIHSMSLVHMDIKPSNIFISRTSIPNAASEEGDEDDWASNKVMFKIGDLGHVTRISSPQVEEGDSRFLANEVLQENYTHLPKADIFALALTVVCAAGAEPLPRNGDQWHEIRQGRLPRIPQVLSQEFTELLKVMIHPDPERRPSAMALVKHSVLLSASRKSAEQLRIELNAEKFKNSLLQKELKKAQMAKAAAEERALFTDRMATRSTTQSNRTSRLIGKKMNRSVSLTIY
# Cytochrome P450 2D6, sequence (P10635 whole entry): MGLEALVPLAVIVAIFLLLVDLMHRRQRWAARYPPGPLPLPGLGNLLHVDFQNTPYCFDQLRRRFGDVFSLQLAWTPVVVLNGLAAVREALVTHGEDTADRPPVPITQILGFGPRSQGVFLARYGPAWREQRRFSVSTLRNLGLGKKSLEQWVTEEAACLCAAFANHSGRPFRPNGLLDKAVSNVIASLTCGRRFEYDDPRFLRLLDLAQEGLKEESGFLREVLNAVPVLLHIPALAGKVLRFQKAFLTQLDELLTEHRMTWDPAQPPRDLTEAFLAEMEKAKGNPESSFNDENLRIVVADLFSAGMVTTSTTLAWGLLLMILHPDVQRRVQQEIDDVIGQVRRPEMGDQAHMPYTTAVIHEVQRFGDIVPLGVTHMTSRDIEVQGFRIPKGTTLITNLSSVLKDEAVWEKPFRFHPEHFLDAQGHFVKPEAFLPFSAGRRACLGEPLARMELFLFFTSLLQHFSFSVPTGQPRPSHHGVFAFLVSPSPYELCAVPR
# Voltage-gated inwardly rectifying potassium channel KCNH2, sequence (Q12809 whole entry): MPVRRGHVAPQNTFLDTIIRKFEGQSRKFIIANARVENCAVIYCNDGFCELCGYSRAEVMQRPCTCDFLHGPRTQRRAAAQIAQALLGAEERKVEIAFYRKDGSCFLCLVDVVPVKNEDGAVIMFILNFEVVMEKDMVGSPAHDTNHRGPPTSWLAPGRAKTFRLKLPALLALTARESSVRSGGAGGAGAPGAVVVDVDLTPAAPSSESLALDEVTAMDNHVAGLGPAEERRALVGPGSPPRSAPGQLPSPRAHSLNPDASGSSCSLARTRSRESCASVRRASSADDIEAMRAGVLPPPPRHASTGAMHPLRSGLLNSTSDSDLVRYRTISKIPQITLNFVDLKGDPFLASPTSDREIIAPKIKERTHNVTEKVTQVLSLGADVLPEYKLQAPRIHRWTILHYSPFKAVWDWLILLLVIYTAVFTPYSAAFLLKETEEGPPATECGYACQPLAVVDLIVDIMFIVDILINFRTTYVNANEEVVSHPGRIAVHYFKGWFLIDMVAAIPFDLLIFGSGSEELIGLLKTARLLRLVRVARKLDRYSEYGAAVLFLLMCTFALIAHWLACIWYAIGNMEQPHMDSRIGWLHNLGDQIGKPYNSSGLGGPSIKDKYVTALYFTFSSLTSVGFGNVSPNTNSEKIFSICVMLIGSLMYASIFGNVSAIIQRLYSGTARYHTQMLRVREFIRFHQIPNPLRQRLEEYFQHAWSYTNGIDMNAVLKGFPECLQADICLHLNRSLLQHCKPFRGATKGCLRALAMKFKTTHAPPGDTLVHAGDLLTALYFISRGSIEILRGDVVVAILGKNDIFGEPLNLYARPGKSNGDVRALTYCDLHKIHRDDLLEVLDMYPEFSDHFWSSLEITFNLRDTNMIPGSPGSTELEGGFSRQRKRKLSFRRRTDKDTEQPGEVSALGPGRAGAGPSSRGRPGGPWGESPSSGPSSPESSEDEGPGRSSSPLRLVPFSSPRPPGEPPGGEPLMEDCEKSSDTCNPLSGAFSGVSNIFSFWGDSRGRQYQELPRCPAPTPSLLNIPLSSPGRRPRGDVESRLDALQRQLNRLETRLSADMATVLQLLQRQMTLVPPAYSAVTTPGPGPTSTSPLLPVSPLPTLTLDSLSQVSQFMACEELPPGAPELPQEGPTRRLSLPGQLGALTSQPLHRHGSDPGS
# Cytochrome P450 2C9, sequence (P11712 whole entry): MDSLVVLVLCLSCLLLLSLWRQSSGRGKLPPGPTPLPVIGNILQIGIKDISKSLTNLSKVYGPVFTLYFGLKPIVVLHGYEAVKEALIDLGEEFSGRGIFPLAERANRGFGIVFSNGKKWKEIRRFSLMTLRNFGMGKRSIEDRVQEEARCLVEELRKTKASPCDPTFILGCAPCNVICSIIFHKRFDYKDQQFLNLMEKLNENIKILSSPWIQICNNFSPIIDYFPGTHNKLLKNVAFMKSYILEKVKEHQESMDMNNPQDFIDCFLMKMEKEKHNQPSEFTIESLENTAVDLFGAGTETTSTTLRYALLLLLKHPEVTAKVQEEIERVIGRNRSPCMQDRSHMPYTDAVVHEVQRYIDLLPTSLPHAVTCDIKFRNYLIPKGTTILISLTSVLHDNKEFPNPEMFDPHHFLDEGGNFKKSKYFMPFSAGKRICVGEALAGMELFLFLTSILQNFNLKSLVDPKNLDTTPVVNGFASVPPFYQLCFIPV
# Cytochrome P450 3A4, sequence (P08684 whole entry): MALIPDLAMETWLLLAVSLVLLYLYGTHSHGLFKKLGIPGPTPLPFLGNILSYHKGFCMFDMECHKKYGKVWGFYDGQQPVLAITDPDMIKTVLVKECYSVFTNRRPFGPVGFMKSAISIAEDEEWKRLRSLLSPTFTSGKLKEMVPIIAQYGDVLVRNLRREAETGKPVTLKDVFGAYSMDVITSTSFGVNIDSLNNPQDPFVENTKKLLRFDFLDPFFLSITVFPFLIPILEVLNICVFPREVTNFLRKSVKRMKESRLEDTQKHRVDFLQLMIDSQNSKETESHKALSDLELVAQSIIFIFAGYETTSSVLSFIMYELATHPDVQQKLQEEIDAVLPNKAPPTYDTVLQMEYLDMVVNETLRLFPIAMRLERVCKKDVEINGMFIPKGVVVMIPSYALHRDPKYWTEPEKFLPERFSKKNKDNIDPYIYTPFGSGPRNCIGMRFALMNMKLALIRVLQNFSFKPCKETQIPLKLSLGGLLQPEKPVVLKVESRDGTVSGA
smiles,measurement,setting,value
Cc1ccc(O)c(C)c1-n1c(N)c(C(N)=O)c2cc(C3CC3)cnc21,PPB,[1],80.3%
same,F,[2],28%
same,CL free,[3],170 mL/min/kg
Cc1c(O)ccc(Cl)c1-n1c(N)c(C(N)=O)c2nc3ccccc3nc21,IC50,Wee1-like protein kinase,0.23 µM
Cc1ccc2[nH]ncc2c1-n1c(N)c(C(N)=O)c2nc3ccccc3nc21,IC50,Wee1-like protein kinase,3.2 µM
NC(=O)c1c(N)n(-c2cccc(O)c2)c2nc3ccccc3nc12,IC50,Wee1-like protein kinase,19.6 µM
Cc1ccc(N)cc1-n1c(N)c(C(N)=O)c2nc3ccccc3nc21,IC50,[4],> 20 µM
NC(=O)c1c(N)n(-c2cccc3[nH]nnc23)c2nc3ccccc3nc12,IC50,[4],> 20 µM
Cc1ccc(O)c(C)c1-n1c(N)c(C(N)=O)c2cc(Cl)c(C)nc21,PPB,[1],93.1%
same,F,[2],24%
same,CL free,[3],731 mL/min/kg
Cc1ccc(O)c(C)c1-n1c(N)c(C(N)=O)c2nc3cc(Br)ccc3nc21,IC50,[4],< 0.003 µM
Cc1ccccc1-n1c(N)c(C(N)=O)c2nc3ccccc3nc21,IC50,[4],> 20 µM
Cc1ccc(O)cc1-n1c(N)c(C(N)=O)c2nc3ccccc3nc21,IC50,Wee1-like protein kinase,3.7 µM
same,IC50,Ephrin type-B receptor 3,0.007 µM
NC(=O)c1c(N)n(-c2cccc3[nH]cnc23)c2nc3ccccc3nc12,IC50,[4],> 20 µM
Cc1ccc(O)c(C)c1-n1c(N)c(C(N)=O)c2nc3cccc(-c4ccnn4C)c3nc21,IC50,[4],< 0.003 µM
Cc1cc2c(C(N)=O)c(N)n(-c3c(C)ccc(O)c3C)c2nc1C [LUNRESERTIB],Activity,[5],Non-Toxic
same,Papp,[6],15.2 10^-6 cm/s
same,EC50,"[7]; Homo sapiens, OVCAR-3, 10 h",0.0002 µM
same,EC90,"[7]; route po, time <= 10 hrs",0.011 µM
same,F,[8],37%
same,Time,OVCAR-3 [9],0 h
same,IC50,Cytochrome P450 2D6,> 30 µM
same,F,[10],29%
same,Activity,OVCAR-3 [11],Dde
same,IC50,[12],> 100 µM
same,F,[2]; Sprague-Dawley,48%
same,fCmax,[13],15.5 nM
same,IC50,Cytochrome P450 2C9,> 30 µM
same,CLH,[14],3.2 µL/min
same,Activity,Cytochrome P450 3A4,12.5%
same,Activity,[15],Non-Toxic
same,Activity,[16],Non-Toxic
same,Stability,[17],Stable
NC(=O)c1c(N)n(-c2cccc3[nH]ccc23)c2nc3ccccc3nc12,IC50,[4],> 20 µM
